Measurements as given in ChEMBL document CHEMBL1135255, “Design, synthesis and bioactivity evaluation of tribactam beta lactamase inhibitors” (Bioorg Med Chem Lett, 2002).

Legend:
[1] = molecular target: T1, Beta-lactamase 1 (Bacillus cereus) (UniProt P00809); assay: Inhibitory activity at beta-lactamase I from Bacillus cereus expressed as percent inhibition of beta-lactam hydrolysis at a concentration of 1.0 umol/L
T1 sequence (whole entry): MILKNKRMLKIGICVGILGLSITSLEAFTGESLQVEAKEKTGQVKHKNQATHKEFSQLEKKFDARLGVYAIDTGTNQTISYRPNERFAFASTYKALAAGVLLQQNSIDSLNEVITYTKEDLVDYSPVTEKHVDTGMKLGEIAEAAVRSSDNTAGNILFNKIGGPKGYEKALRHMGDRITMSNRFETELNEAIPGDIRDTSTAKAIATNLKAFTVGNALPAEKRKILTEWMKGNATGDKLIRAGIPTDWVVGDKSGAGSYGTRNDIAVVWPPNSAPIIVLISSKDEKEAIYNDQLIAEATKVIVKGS
Method in brief: (§1)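 B. cereus beta-lactamase I was preincubated with inhibitor (range 1–100) for 20 min at 25 °C in microtitre plates. Chromogenic substrate nitrocefin was then added, followed by a further 60 min incubation. Hydrolysis was monitored spectrophotometrically at 490 nm, and the reduction in nitrocefin hydrolysis was expressed as % enzyme inhibition.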

[2] = molecular target: T1, Beta-lactamase 1 (Bacillus cereus); assay: Inhibitory activity at beta-lactamase I from Bacillus cereus expressed as percent inhibition of beta-lactam hydrolysis at a concentration of 100.0 umol/L; method in brief: as §1
[3] = molecular target: T1, Beta-lactamase 1 (Bacillus cereus); assay: Inhibitory activity at beta-lactamase I from Bacillus cereus expressed as percent inhibition of beta-lactam hydrolysis at a concentration of 10.0 umol/L; method in brief: as §1
[4] = molecular target: T1, Beta-lactamase 1 (Bacillus cereus); assay: Inhibitory activity at beta-lactamase I from Bacillus cereus expressed as percent inhibition of beta-lactam hydrolysis at a concentration of 100.0 umol/L; The inhibitory activity at lower concentrations was not determined; method in brief: as §1
Beta-lactamase class C = Beta-lactamase class C (Enterobacter cloacae, UniProt Q59401); assay: The compound was tested for its inhibitory activity towards Class C beta-lactamase from Enterobacter cloacae 908R at 0.8 umol concentration; format: single protein
Beta-lactamase TEM = Beta-lactamase TEM (Escherichia coli, UniProt P62593); assay: The compound was tested for its inhibitory activity towards Class A TEM-1 beta-lactamase from Escherichia coli at 0.3 umol
Chain of Beta-lactamase TEM (P62593 whole entry): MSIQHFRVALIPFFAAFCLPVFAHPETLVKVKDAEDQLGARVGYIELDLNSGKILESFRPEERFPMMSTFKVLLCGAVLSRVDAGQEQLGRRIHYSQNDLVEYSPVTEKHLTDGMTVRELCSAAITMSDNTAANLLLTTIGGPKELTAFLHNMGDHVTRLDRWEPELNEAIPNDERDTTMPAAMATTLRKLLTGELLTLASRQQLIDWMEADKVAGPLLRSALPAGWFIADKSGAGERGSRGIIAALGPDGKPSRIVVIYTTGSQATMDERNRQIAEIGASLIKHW

Chain of Beta-lactamase class C (Q59401 whole entry): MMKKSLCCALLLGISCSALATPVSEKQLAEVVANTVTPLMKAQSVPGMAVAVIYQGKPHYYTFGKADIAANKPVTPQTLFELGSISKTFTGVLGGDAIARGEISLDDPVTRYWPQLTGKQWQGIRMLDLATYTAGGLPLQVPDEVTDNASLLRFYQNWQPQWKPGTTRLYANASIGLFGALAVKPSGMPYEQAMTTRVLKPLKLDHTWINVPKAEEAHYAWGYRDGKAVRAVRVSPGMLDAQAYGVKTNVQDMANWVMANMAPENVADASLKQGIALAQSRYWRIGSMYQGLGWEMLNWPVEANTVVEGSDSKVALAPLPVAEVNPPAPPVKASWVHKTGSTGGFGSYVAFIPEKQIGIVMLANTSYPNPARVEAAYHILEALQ

SMILES | inhibition [1] [%] | inhibition [2] [%] | inhibition [3] [%] | inhibition [4] [%] | IC50 (Beta-lactamase class C) [µM] | IC50 (Beta-lactamase TEM) [uM l-1] | IC50 (Beta-lactamase TEM; read-out: IC50) [µM]
O=C(O)[C@H]1/C(=C/CO)O[C@@H]2CC(=O)N21 | 9 | 78 | 33 |  |  |  | 
C[C@@H](O)[C@H]1C(=O)N2C(C(=O)O)=C3CCCCC3[C@@H]12 (some centres undefined) |  |  |  | 3 |  |  | 
CC1(C)[C@H](C(=O)O)N2C(=O)C[C@H]2S1(=O)=O | 2 | 77 | 40 |  |  |  | 
C/C=C1/C(=O)N2C(C(=O)[O-])=C3CCCCC3[C@H]12.[Na+] (some centres undefined) |  |  |  | 23 | 1.8 | 120 | 
C/C=C1/C(=O)N2C(C(=O)O)=C3CCSCC3[C@H]12 (some centres undefined) |  |  |  | 38 | 4.2 |  | 100
C[C@@H](O)[C@H]1C(=O)N2C(C(=O)O)=C3CCCCC3[C@H]12 (some centres undefined) |  |  |  | 5 |  |  | 
C/C=C1/C(=O)N2C(C(=O)O)=C3CCCCC3[C@@H]12 (some centres undefined) | -1 | 61 | 14 |  | 3 |  | 39
C/C=C1/C(=O)N2C(C(=O)O)=C3CCSCC3[C@@H]12 (some centres undefined) | 6 | 60 | 19 |  | 5 |  | 32
